Data set [1] concerns the target T1, Cathepsin K (Homo sapiens, UniProt P43235).
T1 sequence (P43235 whole entry): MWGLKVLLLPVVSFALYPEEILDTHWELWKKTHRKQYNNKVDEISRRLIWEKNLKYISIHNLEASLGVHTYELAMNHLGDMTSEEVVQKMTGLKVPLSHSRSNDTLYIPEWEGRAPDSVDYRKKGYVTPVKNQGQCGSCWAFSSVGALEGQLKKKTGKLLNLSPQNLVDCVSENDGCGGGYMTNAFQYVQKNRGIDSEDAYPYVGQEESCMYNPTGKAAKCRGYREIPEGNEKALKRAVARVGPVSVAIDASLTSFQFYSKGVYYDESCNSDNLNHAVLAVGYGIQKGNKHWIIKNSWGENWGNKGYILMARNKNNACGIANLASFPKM
The experiment in a line: Inhibition of human recombinant cathepsin K by fluorescence assay. Summed up: (§1)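 Recombinant human cathepsins K, L and S, inhibition read in a fluorescence assay; IC50 values reported.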

In a further data set the target is Procathepsin L (Homo sapiens, UniProt P07711). Put plainly: Inhibition of human recombinant cathepsin L by fluorescence assay. Summed up: as §1
Another data set deals with Cathepsin S (Homo sapiens, UniProt P25774). The experiment in a line: Inhibition of human recombinant cathepsin S by fluorescence assay. An outline of the steps:
as §1

The nature of data set [2]: Half life in Sprague-Dawley rat at 4 umol/mL/kg, iv. The class given is ADME, organism-based. To be noted: in vivo. Summed up: (§2)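 Male Sprague-Dawley rats, cassette dosing, iv and oral. Plasma levels by LC-MS/MS. Half-life is the noncompartmental terminal elimination estimate. Clearance, steady-state volume of distribution and bioavailability derived from the profiles.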

The nature of data set [3]: Plasma clearance in Sprague-Dawley rat at 4 umol/mL/kg, iv. Type of data set: ADME, organism-based. An outline of the steps: as §2
Data set [4] can be described thus: Volume of distribution at steady state in Sprague-Dawley rat at 4 umol/mL/kg, iv. As to conditions: in vivo, read-out: Vdss. Type of data set: ADME, organism-based. Summed up:
as §2

A short description of data set [5]: (§3) Bioavailability in Sprague-Dawley rat at 10 umol/5 mL/kg, po. The class given is ADME, organism-based. As to conditions: Sprague-Dawley, in vivo, 10 umol/5 mL/kg. An outline of the steps:
as §2

The subject of data set [6] is Rattus norvegicus. The experiment in a line: Antibone resorptive activity in Sprague-Dawley rat assessed as inhibition of cathepsin K-mediated C-terminal telopeptidase of type 1 collagen degradation at 100 mg/kg/day, po for 11 days measured on 24 hrs after final administration by RatLaps ELISA. The class given is functional. Set-up: scale not given: the % may be the effect or the level left. Summed up: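 Intact rats dosed orally with 100 mg/kg once daily for 11 days. Urine collected for 24 h after the final dose on day 11; CTx measured by RatLaps ELISA. Inhibition expressed as percentage of vehicle-treated controls.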

The nature of data set [7]: Drug level in Sprague-Dawley rat serum at 100 mg/kg/day, po for 11 days measured on 25 hrs after final administration. Type of data set: ADME, organism-based. Set-up: route oral. To be noted: read-out: Drug uptake. An outline of the steps: (§4)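 Rats dosed orally with 100 mg/kg once daily for 11 days. Compound concentration in bone marrow and serum measured 25 h after the final dose on day 11. BM/serum ratio calculated from the two concentrations.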

Data set [8] can be described thus: Drug level in Sprague-Dawley rat bone marrow at 100 mg/kg/day, po for 11 days measured on 25 hrs after final administration. The class given is ADME, organism-based. To be noted: read-out: Drug uptake. Also on record: route oral. An outline of the steps:
as §4

Data set [9] is described as follows: Ratio of drug level in bone marrow to serum in po dosed Sprague-Dawley rat. The class given is ADME, organism-based. As to conditions: in vivo. Summed up: as §4
Data set [10] in a line: Half life in Sprague-Dawley rat at 1 mg/mL/kg, iv. Type of data set: ADME, organism-based. As to conditions: in vivo.
Data set [11] can be described thus: Plasma clearance in Sprague-Dawley rat at 1 mg/mL/kg, iv. The class given is ADME, organism-based.
Data set [12] in a line: Volume of distribution at steady state in Sprague-Dawley rat at 1 mg/mL/kg, iv. To be noted: in vivo, read-out: Vdss. Type of data set: ADME, organism-based.
A short description of data set [13]: Bioavailability in Sprague-Dawley rat at 3 mg/5 mL/kg, po. Type of data set: ADME, organism-based. To be noted: in vivo.
Data set [14] deals with T2, Cathepsin K (Rattus norvegicus, UniProt O35186).
T2 sequence (O35186 whole entry): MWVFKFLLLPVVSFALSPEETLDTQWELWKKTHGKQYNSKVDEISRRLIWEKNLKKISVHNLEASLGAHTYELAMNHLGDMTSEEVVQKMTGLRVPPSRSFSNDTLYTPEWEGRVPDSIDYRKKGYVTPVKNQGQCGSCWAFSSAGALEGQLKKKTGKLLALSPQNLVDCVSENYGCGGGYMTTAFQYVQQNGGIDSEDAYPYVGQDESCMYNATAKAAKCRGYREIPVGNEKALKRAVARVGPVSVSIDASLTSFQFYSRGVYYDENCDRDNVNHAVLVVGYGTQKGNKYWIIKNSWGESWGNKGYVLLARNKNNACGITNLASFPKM
Put plainly: Inhibition of rat recombinant cathepsin K expressed in Sf21 cells by fluorescence assay.

Data set [15] deals with Rattus norvegicus. Described as §3. As to conditions: in vivo. Type of data set: ADME, organism-based. Summed up:
as §2

Data set [16] deals with Cynomolgus monkey. Put plainly: Antibone resorptive activity in cynomolgus monkey assessed as reduction of C-terminal telopeptidase of type 1 collagen degradation at 2 mg/kg/day, po measured before 8 hrs after first administration by CrossLaps ELISA. Type of data set: functional, organism-based. To be noted: Macaca fascicularis. Summed up: (§5)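 Cynomolgus monkeys given 2 mg/kg orally once daily for 14 days. CTx measured by CrossLaps ELISA before and 8 h after dosing on day 1 and on days 7 and 14, and at 24 h after the first dose. Vehicle group run in parallel to allow for daily CTx fluctuation. Means and SEM, n = 4, 5; t-test against vehicle control.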

The subject of data set [17] is Cynomolgus monkey. The experiment in a line: Antibone resorptive activity in cynomolgus monkey assessed as reduction of C-terminal telopeptidase of type 1 collagen degradation at 2 mg/kg/day, po measured after 24 hrs after first administration by CrossLaps ELISA. Type of data set: functional, organism-based. As to conditions: Macaca fascicularis. Summed up:
as §5

The test system of data set [18] is Cynomolgus monkey. Put plainly: Antibone resorptive activity in cynomolgus monkey assessed as reduction of C-terminal telopeptidase of type 1 collagen degradation at 2 mg/kg/day, po measured before 8 hrs after 7 days of administration by CrossLaps ELISA. The class given is functional, organism-based. To be noted: Macaca fascicularis. An outline of the steps:
as §5

Data set [19] deals with Cynomolgus monkey. The experiment in a line: Antibone resorptive activity in cynomolgus monkey assessed as reduction of C-terminal telopeptidase of type 1 collagen degradation at 2 mg/kg/day, po measured after 8 hrs after 7 days of administration by CrossLaps ELISA. The class given is functional, organism-based. To be noted: Macaca fascicularis. An outline of the steps:
as §5

For data set [20], the system named is Cynomolgus monkey. The experiment in a line: Antibone resorptive activity in cynomolgus monkey assessed as reduction of C-terminal telopeptidase of type 1 collagen degradation at 2 mg/kg/day, po measured before 8 hrs after 14 days of administration by CrossLaps ELISA. As to conditions: Macaca fascicularis. Type of data set: functional, organism-based. Summed up:
as §5

In data set [21] the test system is Cynomolgus monkey. The experiment in a line: Antibone resorptive activity in cynomolgus monkey assessed as reduction of cathepsin K-mediated C-terminal telopeptidase of type 1 collagen degradation at 2 mg/kg/day, po measured after 8 hrs after 14 days of administration by CrossLaps ELISA. Type of data set: functional, organism-based. To be noted: Macaca fascicularis. An outline of the steps:
as §5

Data set [22] deals with Cynomolgus monkey. Put plainly: Toxicity in cynomolgus monkey at 2 mg/kg/day, po for 14 days. As to conditions: in vivo, 336 h. Type of data set: organism-based, Macaca fascicularis. Also on record: route oral.

SMILES strings stand for the structures. The source made the active and inactive calls. The rule behind the calls is not given here.

Sequence of Cathepsin S (P25774 whole entry): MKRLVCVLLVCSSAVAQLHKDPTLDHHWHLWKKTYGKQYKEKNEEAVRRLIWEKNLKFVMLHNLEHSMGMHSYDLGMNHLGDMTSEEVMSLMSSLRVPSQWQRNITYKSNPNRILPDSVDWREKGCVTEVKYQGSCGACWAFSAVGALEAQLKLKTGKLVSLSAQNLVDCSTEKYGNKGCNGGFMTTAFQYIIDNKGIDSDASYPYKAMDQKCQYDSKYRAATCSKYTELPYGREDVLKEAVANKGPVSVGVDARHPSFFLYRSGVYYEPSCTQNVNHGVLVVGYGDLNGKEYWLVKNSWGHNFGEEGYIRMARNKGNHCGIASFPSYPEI
Sequence of Procathepsin L (P07711 whole entry): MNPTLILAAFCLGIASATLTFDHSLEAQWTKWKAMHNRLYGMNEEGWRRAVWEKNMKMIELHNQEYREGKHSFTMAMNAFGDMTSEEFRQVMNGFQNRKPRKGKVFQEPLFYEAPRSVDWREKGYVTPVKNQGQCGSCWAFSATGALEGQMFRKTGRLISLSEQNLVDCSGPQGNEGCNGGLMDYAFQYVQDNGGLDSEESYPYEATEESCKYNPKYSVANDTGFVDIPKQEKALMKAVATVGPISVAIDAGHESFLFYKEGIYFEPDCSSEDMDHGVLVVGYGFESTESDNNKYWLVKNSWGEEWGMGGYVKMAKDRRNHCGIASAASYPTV

Take `CCCN1C(=O)NC2(CCN(Cc3cc4cnc(C#N)nc4n3CC(C)(C)C)CC2)C1=O`: the results for the IC50 on Cathepsin K [1], on Procathepsin L and on Cathepsin S were below 1 nM, above 1000 nM and above 1000 nM, respectively. This compound had a half-life in [2] of 1.9 h. The same compound had a clearance in [3] of 45 mL/min/kg. Besides, the Vd in [4] was determined as 6.7 L/kg. Besides, the bioavailability in [5] was determined as 58%. Also, the Activity with Rattus norvegicus [6] came out at 11.3%. The concentration at 25 h came to 545 nM in [7] and 832 nM in data set [8]. In data set [9], the Drug uptake worked out at 1.5.
As for `CC(C)(C)Cn1c(CN2C(=O)C3(CCNCC3)c3cc(F)ccc32)cc2cnc(C#N)nc21`, in [10], the half-life is 6.6 h. Moreover, the clearance in data set [11] was 132 mL/min/kg. Moreover, the Vd in data set [12] is 78.4 L/kg. In addition, the bioavailability in [13] is 36%. Moreover, in the data set on Rattus norvegicus [6], the Activity was 36.2%. Moreover, the concentration at 25 h came to 1200 nM in [7] and 119000 nM in data set [8]. Also, the Drug uptake in data set [9] was found to be 99. In addition, the IC50 at Cathepsin K [14] is 78 nM.
`CN1C(=O)NC2(CCN(Cc3cc4cnc(C#N)nc4n3CC(C)(C)C)CC2)C1=O` had a half-life in [2] of 1.4 h. In addition, the clearance in data set [3] was 35 mL/min/kg. Moreover, in [4], the Vd was 4.3 L/kg. In addition, the bioavailability in data set [5] was determined as 144%. The Activity with Rattus norvegicus [6] amounted to 6.8%. Also, the figures for the concentration at 25 h in data set [7] and in data set [8] were 64 nM and 302 nM, respectively. Moreover, the Drug uptake in data set [9] was determined as 4.7. The IC50 at Cathepsin K [14] worked out at 12 nM.
Consider `CCCN1CCC2(CC1)NC(=O)N(Cc1cc3cnc(C#N)nc3n1CC(C)(C)C)C2=O`, for which the half-life in data set [2] is 2.8 h. The clearance in [3] is 85 mL/min/kg. Also, the Vd in data set [4] was 17.3 L/kg. In addition, the bioavailability in data set [5] amounted to 49%. For the same compound, the Activity in the data set on Rattus norvegicus [6] amounted to 89.9%. Besides, the concentration at 25 h in data set [7] was determined as 133 nM; in data set [8], 17600 nM. Also, in [9], the Drug uptake amounted to 132. Besides, the 50% inhibitory concentration (IC50) on Cathepsin K [14] worked out at 27 nM.
For `CC(C)(C)Cn1c(CN2CCC3(CC2)NC(=O)NC3=O)cc2cnc(C#N)nc21`, the IC50 on Cathepsin K [1] was below 1 nM; on Procathepsin L, above 1000 nM; on Cathepsin S, above 1000 nM. This compound had a half-life in data set [2] of 1.6 h. In [3], this compound had a clearance of 78.3 mL/min/kg. Also, the Vd in data set [4] is 5.9 L/kg. Also, in data set [5], the bioavailability worked out at 42%. Also, in the data set on Rattus norvegicus [6], the Activity is reported as -7.9%. For the same compound, the concentration at 25 h in [7] is 557 nM; in [8] it was 381 nM. Also, in data set [9], the Drug uptake is 0.7.
As to `COc1ccc2c(c1)C1(CCNCC1)C(=O)N2Cc1cc2cnc(C#N)nc2n1CC(C)(C)C`, the IC50 at Cathepsin K [1] is below 1 nM; at Procathepsin L it was above 1000 nM; at Cathepsin S it was above 1000 nM; at Cathepsin K [14], 44 nM. Further, in [10], the half-life is 4.9 h. In addition, the clearance in data set [11] is 182 mL/min/kg. Also, the Vd in data set [12] was 73.6 L/kg. Moreover, the bioavailability in [13] turned out to be 29%. The Activity with Rattus norvegicus [6] stood at 68%. Further, the concentration at 25 h in data set [7] turned out to be 288 nM; in [8], 45800 nM. In addition, in [9], the Drug uptake amounted to 159.
For the compound `CC(C)(C)Cn1c(CN2C(=O)NC3(CCNCC3)C2=O)cc2cnc(C#N)nc21`, the IC50 on Cathepsin K [1] was below 1 nM; on Procathepsin L, above 1000 nM; at Cathepsin S it was above 1000 nM; at Cathepsin K [14] it was 76 nM. The same compound gave a half-life in [2] of 3.3 h. The compound further showed a clearance in [3] of 245 mL/min/kg. Moreover, the Vd in data set [4] was found to be 59.2 L/kg. For the same compound, in the data set with Rattus norvegicus [15], the Activity result is “Not Active”.
For the compound `CC(C)(C)Cn1c(CN2C(=O)CC3(CCNCC3)C2=O)cc2cnc(C#N)nc21`, in data set [10], the half-life was 4.7 h. Moreover, the clearance in [11] was 238 mL/min/kg. Also, the Vd in data set [12] is 97.2 L/kg. For the same compound, in [13], the bioavailability came to 98%. Further, the Activity in the data set on Rattus norvegicus [6] is listed as 73.2%; in the data set with Cynomolgus monkey [22], “Non-toxic”. Also, the concentration at 25 h in [7] is 960 nM; in data set [8] it was 33500 nM. Moreover, in data set [9], the Drug uptake turned out to be 34.9. For the same compound, the result with Cynomolgus monkey [16], with Cynomolgus monkey [17], in the data set with Cynomolgus monkey [18], in the data set on Cynomolgus monkey [19], in the data set with Cynomolgus monkey [20] and in the data set on Cynomolgus monkey [21] was Active. The half-inhibitory concentration (IC50) on Cathepsin K [14] was found to be 30 nM.

The record behind these values is ChEMBL document CHEMBL1140037, “Effect of cathepsin K inhibitors on bone resorption” (J Med Chem, 2008).
